Laboratory results from ChEMBL document CHEMBL3046880, “Syntheses and herbicidal activities of novel triazolinone derivatives” (J Agric Food Chem, 2008).

Legend:
Type in all cases: functional
Chenopodium album = experiment: Herbicidal activity against Chenopodium album assessed as growth inhibition at 150 g of active ingredient/ha administered using post-emergence treatment measured 15 days post treatment protocol under greenhouse conditions
Outline: (§1)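 Test agents were formulated as 100 g/L emulsified concentrates (DMF solvent, TW-80 emulsifier), diluted with water and sprayed postemergence on pot-grown weeds. Seeds were sown 1-3 cm deep in clay soil (pH 6.5, 1.6% organic matter, 37.3% clay, CEC […]) and grown at 15–30 °C in a greenhouse. Dicots were treated at the two-leaf stage. Untreated and DMF-treated plants served as controls. Activity was scored visually 15 days after treatment.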

Setaria viridis = experiment: Herbicidal activity against Setaria viridis (green foxtail) assessed as growth inhibition at 150 g of active ingredient/ha administered using post-emergence treatment measured 15 days post treatment protocol under greenhouse conditions; outline: as §1
Echinochloa crus-galli = experiment: Herbicidal activity against Echinochloa crus-galli (barnyard grass) assessed as growth inhibition at 150 g of active ingredient/ha administered using post-emergence treatment measured 15 days post treatment protocol under greenhouse conditions; outline: as §1
Digitaria sanguinalis = experiment: Herbicidal activity against Digitaria sanguinalis (hairy crabgrass) assessed as growth inhibition at 150 g of active ingredient/ha administered using post-emergence treatment measured 15 days post treatment protocol under greenhouse conditions; outline: as §1
Amaranthus retroflexus = experiment: Herbicidal activity against Amaranthus retroflexus assessed as growth inhibition at 150 g of active ingredient/ha administered using post-emergence treatment measured 15 days post treatment protocol under greenhouse conditions; outline: as §1
Brassica juncea = experiment: Herbicidal activity against Brassica juncea assessed as growth inhibition at 150 g of active ingredient/ha administered using post-emergence treatment measured 15 days post treatment protocol under greenhouse conditions; outline: as §1

SMILES | growth inhibition (GI) (Chenopodium album) | growth inhibition (GI) (Setaria viridis) | growth inhibition (GI) (Echinochloa crus-galli) | growth inhibition (GI) (Digitaria sanguinalis) | growth inhibition (GI) (Amaranthus retroflexus) | growth inhibition (GI) (Brassica juncea)
Cc1nn(-c2cc(N3C(=O)c4ccccc4C3=O)c(Br)cc2F)c(=O)n1C(F)F | >80% | >80% | 50% | >80% | 100% | >80%
Cc1nn(-c2cc(N3C(=O)c4ccccc4C3=O)c(Cl)cc2Cl)c(=O)n1C(F)F | 100% | 50% | 50% | 50% | 100% | <50%
Cc1nn(-c2cc(N3C(=O)c4ccccc4C3=O)c(F)cc2Br)c(=O)n1C(F)F | <50% | <50% | <50% | <50% | <50% | <50%
Cc1nn(-c2cc(N3C(=O)c4ccccc4C3=O)ccc2Cl)c(=O)n1C(F)F | <50% | <50% | <50% | <50% | <50% | <50%
Cc1nn(-c2cc(N3C(=O)C4=C(CCCC4)C3=O)c(Br)cc2F)c(=O)n1C(F)F | 100% | 50% | 50% | 50% | 100% | <50%
Cc1nn(-c2cc(N3C(=O)C4=C(CCCC4)C3=O)c(Cl)cc2Cl)c(=O)n1C(F)F | 100% | 50% | 50% | 50% | 100% | <50%
Cc1nn(-c2cc(N3C(=O)C4=C(CCCC4)C3=O)c(F)cc2Br)c(=O)n1C(F)F | <50% | <50% | <50% | <50% | 50% | 50%
Cc1nn(-c2cc(N3C(=O)C4=C(CCCC4)C3=O)ccc2Cl)c(=O)n1C(F)F | <50% | <50% | <50% | <50% | <50% | <50%
Cc1nn(-c2cc(N3C(=O)C4CCCCC4C3=O)c(Br)cc2F)c(=O)n1C(F)F (stereo not given) | 100% | 50% | 50% | 50% | 100% | 50%
Cc1nn(-c2cc(N3C(=O)C4CCCCC4C3=O)c(Cl)cc2Cl)c(=O)n1C(F)F (stereo not given) | >80% | <50% | <50% | <50% | 100% | <50%
Cc1nn(-c2cc(N3C(=O)C4CCCCC4C3=O)c(F)cc2Br)c(=O)n1C(F)F (stereo not given) | 50% | <50% | <50% | <50% | <50% | 50%
Cc1nn(-c2cc(N3C(=O)C4CCCCC4C3=O)ccc2Cl)c(=O)n1C(F)F (stereo not given) | <50% | <50% | <50% | <50% | <50% | <50%
Cc1nn(-c2cc(NC(=O)Nc3ccccc3)ccc2Cl)c(=O)n1C(F)F | <50% | <50% | <50% | <50% | <50% | <50%
Cc1nn(-c2cc(NC(=O)Nc3ccc(Cl)cc3)ccc2Cl)c(=O)n1C(F)F | <50% | <50% | <50% | <50% | <50% | <50%
Cc1nn(-c2cc(NC(=O)Nc3ccccc3)c(Br)cc2F)c(=O)n1C(F)F | <50% | <50% | <50% | <50% | <50% | <50%
Cc1nn(-c2cc(NC(=O)Nc3ccc(Cl)cc3)c(Br)cc2F)c(=O)n1C(F)F | <50% | <50% | <50% | <50% | <50% | <50%
Cc1nn(-c2cc(NC(=O)Nc3ccccc3)c(F)cc2Br)c(=O)n1C(F)F | <50% | <50% | <50% | <50% | <50% | <50%
Cc1nn(-c2cc(NC(=O)Nc3ccc(Cl)cc3)c(F)cc2Br)c(=O)n1C(F)F | <50% | <50% | <50% | <50% | <50% | <50%
Cc1nn(-c2cc(NC(=O)Nc3ccccc3)c(Cl)cc2Cl)c(=O)n1C(F)F | <50% | <50% | <50% | <50% | <50% | <50%
Cc1nn(-c2cc(NC(=O)Nc3ccc(Cl)cc3)c(Cl)cc2Cl)c(=O)n1C(F)F | <50% | <50% | <50% | <50% | <50% | <50%
